mHtt clearance: compounds clearing mutant huntingtin protein; 47,000 compounds, 0.42% hits; AID 853; inhibition, % at 1.5 µM; HeLa Exon1htt(103Q)mCFP, aggregate imaging; zero = plate's median compound well;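 active means inhibition of aggregate fluorescence above about 70%, also judged a hit by eye on the cell image, limit read from the data, passing the limit was not always enough; inconclusive means no rule stated for this call; inactive means not judged a hit on image review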;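 further: cells exposed to compound for three days before fixation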
D1 allo mod: D1 dopamine receptor (human) allosteric modulation. P21728. HEK293 D1, CRE-luciferase, dopamine EC30 potentiation; actives deviate in either direction. B-score at 10 µM. 58,000 compounds, 5.9% hits;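 active means luminescence count or its row- and column-corrected plate score outside the 99.7% band of the plate's sample wells, on either side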
M1 agonist: M1 muscarinic receptor agonism | AID 626 | B-score at 10 µM | CHO-M1 cells, Fluo-4 calcium fluorescence, agonist mode; hits give high values | 64,000 compounds, 3% hits;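 active means fluorescence rise, raw or as B-score row- and column-corrected plate score, outside the 99.7% band of its plate's samples, either direction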
AP complement: alternative pathway complement inhibition, orthogonal assay; Human serum alternative complement pathway, LPS-coated ELISA, C3 deposition; tested in compound mixtures; inhibition, % at 5 µM; 62,000 compounds, 0.08% hits;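 active means inhibition above 30% in each of the two pooled mixtures holding the compound, so the lower value exceeds 30%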
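Assay system: human serum alternative complement pathway, C3 deposition on LPS-coated wells; Dosing: 5 µM per compound in ten-compound mixtures; Detection: Anti-C3 ELISA, OD 450 nm; Buffer or medium: Mg2+-EGTA GVB++ buffer containing human serum at 1:15 dilution; Timing: 1 h at 37 °C; Replication: two different pools per compound.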
M1 antag: M1 muscarinic receptor (rat) antagonism; B-score at 10 µM; P08482; CHO-M1 cells, Fluo-4 calcium, ACh EC80 antagonist mode; hits give low values; 64,000 compounds, 3.4% hits;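 active means calcium fluorescence response, raw or row-and-column corrected B-score, differing from the plate sample mean either way at a set confidence level, mostly lower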
Target sequence (P08482 whole entry, looked up): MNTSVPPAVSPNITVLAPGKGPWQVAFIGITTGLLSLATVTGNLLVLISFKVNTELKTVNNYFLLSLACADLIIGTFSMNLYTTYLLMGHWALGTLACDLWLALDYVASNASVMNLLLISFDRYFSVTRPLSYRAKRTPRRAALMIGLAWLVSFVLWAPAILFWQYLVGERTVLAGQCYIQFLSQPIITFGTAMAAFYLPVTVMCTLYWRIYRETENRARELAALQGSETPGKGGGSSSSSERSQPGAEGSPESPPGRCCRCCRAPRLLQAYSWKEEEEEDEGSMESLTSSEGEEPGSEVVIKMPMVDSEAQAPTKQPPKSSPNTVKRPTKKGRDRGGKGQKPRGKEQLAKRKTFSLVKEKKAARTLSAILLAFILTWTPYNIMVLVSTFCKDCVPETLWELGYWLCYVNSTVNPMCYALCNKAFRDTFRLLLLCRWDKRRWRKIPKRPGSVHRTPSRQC
M1 agonist conf: confirmation of rat M1 muscarinic receptor agonists; 1,700 compounds, 19% hits; fluorescence change (max-min) at 10 µM; CHO-M1 cells, Fluo-4 calcium fluorescence, agonist mode; actives lie on both sides; shares compounds with M1 agonist;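 active means fluorescence change differs from the solvent-only DMSO control mean at a set confidence level in both duplicate runs; inconclusive means differs from solvent-only control mean in just one of two runs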;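 further: an EC20 dose of acetylcholine follows compound addition during the same imaging run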
M4 ag counter: activates rat M4 receptor in counter-screen for M1 agonists; AID 1741; CHO M4/Gqi5 cells, Fluo-4 calcium fluorescence, agonist mode; actives lie on both sides; 1,700 compounds, 9% hits; shares compounds with M1 agonist; fluorescence change (max-min) at 10 µM;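 active means fluorescence change differing from the plate's solvent-only control wells at 99.7% confidence in both duplicates, whether higher or lower; inconclusive means differs from solvent controls in only one of two duplicates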
M1 antag conf: M1 muscarinic receptor (rat) antagonism, confirmed. shares compounds with M1 antag. calcium response (max-min fluorescence) at 10 µM. CHO-M1 cells, Fluo-4 calcium, ACh EC80 antagonism; hits give low values. 1,700 compounds, 43% hits;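 active means calcium response below the same-plate mean of wells given acetylcholine alone at its 80%-effect dose, minus 3 SD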
mGluR4 antag: acts on human mGluR4 in M1 antagonist selectivity test; fluorescence response (max-min) at 10 µM; AID 678; 1,700 compounds, 0.9% hits; CHO-mGluR4 calcium flux, Fluo-4 fluorescence, glutamate EC80; hits give low values; shares compounds with M1 antag;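 active means fluorescence response below the plate's average for near-maximal glutamate wells, less 3 SD of those wells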;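 further: raw unnormalized fluorescence span taken in the window right after glutamate addition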
D1 mod confirm: D1 receptor (human) allosteric modulation, confirmed | HEK293 D1 CRE-luciferase, dopamine EC30 potentiation; hits give high values | 2,200 compounds, 88% hits | shares compounds with D1 allo mod | luminescence at 10 µM;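 active means luminescence in either of two replicates above the same-plate mean plus 3 SD of the low-dose dopamine control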
D1 no dopamine: activates D1 CRE-luciferase signal without dopamine present. shares compounds with D1 allo mod. HEK293 D1 CRE-luciferase, luminescence, no dopamine; hits give high values. luminescence at 10 µM. 1,900 compounds, 0.8% hits. AID 646; in the data active means luminescence above about 3900
Isoprot counter: isoproterenol response counter-screen activity for D1 modulators | 2,200 compounds, 63% hits | AID 647 | shares compounds with D1 allo mod | HEK293 D1 CRE-luciferase, isoproterenol EC30 counter-screen | calls only at 10 µM;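 active means luminescence in either replicate above plate mean of wells with a partly effective reference agonist dose plus 3 SD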;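 further: isoproterenol raises cAMP through native beta-adrenoceptor Gs so signal bypasses D1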
Large screens that a line does not name were inactive (follow-up assays come after a bar, where shown). The list is not random: actives were taken first. Their share in the collection is about 9%.

CN1CCN(CCC(C#N)(c2ccccc2)c2ccccc2)CC1	M1 antag -17 (no result: mHtt clearance, D1 allo mod) | M1 antag conf 16 | mGluR4 antag inactive
COC(=O)c1ccc(CN2CCN(Cc3ccccc3)CC2)cc1	M1 antag -3.1 | M1 antag conf 428 | mGluR4 antag inactive
CC1CN=C(Nc2ccccc2)S1 (centres undefined)	none (no result: D1 allo mod, AP complement)
CC1CCCCN1CC(=O)c1ccc2cc[nH]c2c1 (centres undefined)	none
CCOC(=O)C1CCN(C(C)C(=O)c2c(C)[nH]c3cc(C)ccc23)CC1 (centres undefined)	M1 antag -4.3 (no result: mHtt clearance) | M1 antag conf 445 | mGluR4 antag inactive
CN1C(=O)C(Cc2cccc3ccccc23)C(=O)N(C)C1=O	mHtt clearance inconclusive
COc1ccc(CN2CCCCC2c2cccnc2)cc1C (centres undefined)	M1 antag -5.4 | M1 antag conf 482 | mGluR4 antag inactive
O=C1NC(=S)NC(=O)C12C(c1ccc(F)cc1)NC(=S)NC2c1ccc(F)cc1 (centres undefined)	none (no result: D1 allo mod, M1 agonist, AP complement, M1 antag)
CCN(CC)CCCN=Cc1c(O)n(-c2ccccc2F)c(=O)[nH]c1=O	M1 antag -2.3 (no result: mHtt clearance) | M1 antag conf inactive | mGluR4 antag inactive
COCCNC(=O)c1c(NC(=O)c2ccco2)n(Cc2ccccc2)c2nc3ccccc3nc12	D1 allo mod 4.3, M1 agonist 3.6 (no result: mHtt clearance) | M1 agonist conf inactive | M4 ag counter inactive | D1 mod confirm 10288 | D1 no dopamine inactive | Isoprot counter inactive
Oc1ccc(Cl)cc1CN1CCN(Cc2ccccc2)CC1	none (no result: D1 allo mod, M1 agonist, AP complement, M1 antag)
CCc1ccc(C(=O)C23CN4CN(CN(C4)C2)C3)cc1	none (no result: D1 allo mod, M1 agonist, AP complement, M1 antag)
CCOC(=O)c1c(C)n(Cc2ccccc2)c2ccc(OCC(O)CN3C(=O)CNC3=O)cc12 (centres undefined)	D1 allo mod 10 | D1 mod confirm 22384 | D1 no dopamine inactive | Isoprot counter active
CCCCCCOc1ccc(CN2CCN(C)CC2)cc1	D1 allo mod -3.5, M1 antag -3.3 | M1 antag conf 502 | mGluR4 antag inactive
O=c1[nH]c2c(c(=O)n1C1CCCCC1)CCC2	none (no result: mHtt clearance)
CCCCn1c(O)c(C(C)=Nc2c(C)n(C)n(-c3ccccc3)c2=O)c(=O)[nH]c1=O	M1 antag -8.4 | M1 antag conf 326 | mGluR4 antag inactive
C[N+]1(C)[C@@H]2CC[C@H]1CC(OC(=O)C(CO)c1ccccc1)C2 (some centres undefined)	M1 antag -17 (no result: mHtt clearance) | M1 antag conf 12 | mGluR4 antag inactive
CCN1CCC2(CCNC2)C1 (centres undefined)	none (no result: mHtt clearance)
CCN1CCN(Cc2ccc(C)cc2)CC1	none (no result: mHtt clearance)
COc1cc(CN2CCN(C(=O)COc3ccccc3)CC2)cc(OC)c1OC	none (no result: mHtt clearance)
O=C(COc1ccc2ccccc2c1)N1CCN(C2CCN(Cc3ccccc3)CC2)CC1	M1 antag -2.4 (no result: mHtt clearance) | M1 antag conf inactive | mGluR4 antag inactive
O=C1C2CCN(CC2)[C@@H]1Cc1ccc2ccccc2c1O	M1 antag -4.6 (no result: AP complement) | M1 antag conf 92 | mGluR4 antag inactive
CC(=NCCCn1ccnc1)c1c(O)n(C)c(=O)n(C)c1=O	none
CN1C2CCC1CC(OC(=O)c1ccc(Cl)cc1)C2 (centres undefined)	M1 antag -19 (no result: mHtt clearance) | M1 antag conf 61 | mGluR4 antag inactive
O=C(NC1CC1)C1CSC(c2cccnc2)=N1 (centres undefined)	none
O=C(COc1ccccc1)N1CCN(C2CCCC2)CC1	none (no result: mHtt clearance)
CCOC(=O)C1(c2ccccc2)CCN(Cc2cccc(C(=O)O)c2)CC1	M1 antag -3.8 | M1 antag conf inactive | mGluR4 antag inactive
CC1CCC(NCCc2ccc3c(c2)OCO3)CC1 (centres undefined)	M1 antag -5.2 | M1 antag conf 199 | mGluR4 antag inactive
CCCCn1c(O)c(C=Nc2c(C)n(C)n(-c3ccccc3)c2=O)c(=O)[nH]c1=O	M1 antag -2.5 | M1 antag conf inactive | mGluR4 antag inactive
Cn1c(O)c(C=NCCc2c[nH]c3ccccc23)c(=O)n(C)c1=O	none
NCC1(c2ccc3c(c2)OCCO3)CCCC1	none (no result: mHtt clearance)
CCCCCn1c(=O)c(C(=O)Nc2ccncc2)c(O)c2ccccc21	none (no result: mHtt clearance)
O=C1NC(=O)C(CCc2ccncc2)(C2CCCCC2)C(=O)N1	M1 antag -4.6 (no result: mHtt clearance) | M1 antag conf 550 | mGluR4 antag inactive
CCN(CC)CCCN=Cc1c(O)n(-c2cccc(C)c2C)c(=O)[nH]c1=O	none (no result: mHtt clearance)
CC1CCCC(C2(O)C(=O)Nc3ccccc32)C1=O (centres undefined)	none
CC1CN=C(Nc2ccc(N(C)C)cc2)S1 (centres undefined)	M1 antag -2.1 (no result: AP complement) | M1 antag conf inactive | mGluR4 antag inactive
CCOC(=O)c1c(C)n(Cc2ccc3c(c2)OCO3)c2ccc(O)cc12	none (no result: D1 allo mod, M1 agonist, AP complement, M1 antag)
Cc1ccc(CN2C(=O)NC(=O)C3(Cc4c(nc5ccccn5c4=O)N4CCCCCC43)C2=O)cc1 (centres undefined)	none
CCCCCCn1c(=O)c(C(=O)Nc2c(C)n(C)n(-c3ccccc3)c2=O)c(O)c2ccccc21	M1 antag -8 (no result: mHtt clearance) | M1 antag conf 167 | mGluR4 antag inactive
O=P(C(c1ccc2c(c1)OCO2)N1CCOCC1)(N1CCOCC1)N1CCOCC1 (centres undefined)	none
CN(CC1COc2ccccc2O1)c1nc(-c2cccnc2)nc2ccccc12 (centres undefined)	M1 antag -3.9 | M1 antag conf inactive | mGluR4 antag inactive
CCOC(=O)C1=C(C)N(C)C2(C)CC1c1ccccc1O2 (centres undefined)	M1 antag -2.4 (no result: mHtt clearance) | M1 antag conf inactive | mGluR4 antag inactive
CCN(CC)CCCOC(=O)C(OC(C)C)(c1ccccc1)c1ccccc1	none (no result: D1 allo mod, M1 agonist, AP complement, M1 antag)

Screening results from PubChem.
